Data taken from ChEMBL document CHEMBL2375287, “A novel series of histamine H4 receptor antagonists based on the pyrido[3,2-d]pyrimidine scaffold: comparison of hERG binding and target residence time with PF-3893787” (Bioorg Med Chem Lett, 2013).

Key:
Histamine H3 receptor = Histamine H3 receptor (Homo sapiens, UniProt Q9Y5N1); assay: Displacement of [3H]histamine from human histamine H3 receptor expressed in HEK cells; format: cell-based, HEK293
Histamine H4 receptor [1] = molecular target: T1, Histamine H4 receptor (Homo sapiens, UniProt Q9H3N8); assay: Displacement of [3H]histamine from human histamine H4 receptor expressed in HEK cells; format: cell-based, HEK293
Summary of the method: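 Displacement of [3H]histamine from membranes of HEK cells transiently expressing human H4R, H3R or H1R. pKi given as mean ± SEM of at least three independent measurements; n = 2 where noted.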

[2] = molecular target: Voltage-gated inwardly rectifying potassium channel KCNH2 (Homo sapiens, UniProt Q12809); assay: Displacement of [3H]astemizole from human ERG channel
Sequence of Voltage-gated inwardly rectifying potassium channel KCNH2 (Q12809 whole entry): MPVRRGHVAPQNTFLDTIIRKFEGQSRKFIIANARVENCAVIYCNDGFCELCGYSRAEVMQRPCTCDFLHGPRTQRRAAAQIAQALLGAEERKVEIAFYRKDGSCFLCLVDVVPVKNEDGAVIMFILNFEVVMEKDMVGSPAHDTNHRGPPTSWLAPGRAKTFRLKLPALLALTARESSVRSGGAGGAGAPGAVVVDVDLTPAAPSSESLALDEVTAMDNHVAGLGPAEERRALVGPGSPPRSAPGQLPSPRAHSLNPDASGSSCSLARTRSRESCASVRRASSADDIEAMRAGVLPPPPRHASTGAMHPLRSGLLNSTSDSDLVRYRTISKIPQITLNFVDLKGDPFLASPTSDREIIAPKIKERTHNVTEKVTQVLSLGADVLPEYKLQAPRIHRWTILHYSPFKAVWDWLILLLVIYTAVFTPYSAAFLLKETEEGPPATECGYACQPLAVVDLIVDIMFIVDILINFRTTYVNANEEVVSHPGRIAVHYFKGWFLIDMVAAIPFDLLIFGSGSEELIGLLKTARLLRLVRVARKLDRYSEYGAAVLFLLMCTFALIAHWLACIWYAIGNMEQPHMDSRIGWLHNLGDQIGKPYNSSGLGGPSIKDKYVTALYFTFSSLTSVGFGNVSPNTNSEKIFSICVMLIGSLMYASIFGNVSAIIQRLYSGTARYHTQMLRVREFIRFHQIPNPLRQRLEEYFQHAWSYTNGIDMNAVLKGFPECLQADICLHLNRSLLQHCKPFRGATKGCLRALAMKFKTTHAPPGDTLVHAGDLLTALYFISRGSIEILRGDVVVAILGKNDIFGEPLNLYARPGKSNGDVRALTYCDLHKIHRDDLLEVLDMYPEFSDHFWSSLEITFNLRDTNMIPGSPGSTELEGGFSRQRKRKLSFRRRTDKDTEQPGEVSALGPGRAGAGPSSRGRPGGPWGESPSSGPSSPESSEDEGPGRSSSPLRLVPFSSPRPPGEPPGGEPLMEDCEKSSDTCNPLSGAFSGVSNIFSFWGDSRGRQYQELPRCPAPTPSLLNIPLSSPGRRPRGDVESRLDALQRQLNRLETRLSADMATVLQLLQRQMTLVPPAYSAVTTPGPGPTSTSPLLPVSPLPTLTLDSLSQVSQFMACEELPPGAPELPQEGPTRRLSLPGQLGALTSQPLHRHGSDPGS

Homo sapiens = species on record: Homo sapiens; assay: Selectivity ratio of Ki for human histamine H3 receptor to Ki for human histamine H4 receptor
Histamine H4 receptor [3] = molecular target: T1, Histamine H4 receptor; assay: Displacement of [3H]histamine from human histamine H4 receptor expressed in HEK cells by competitive kinetic analysis; format: cell-based, HEK293
Histamine H4 receptor [4] = molecular target: T1, Histamine H4 receptor; assay: Antagonist activity at human histamine H4 receptor expressed in HEK cells assessed as inhibition of histamine-induced [35S]GTPgammaS binding; format: functional, cell-based, HEK293; conditions: for pKb: HEK293
Histamine H4 receptor [5] = molecular target: T2, Histamine H4 receptor (Mus musculus, UniProt Q91ZY2); assay: Binding affinity to mouse histamine H4 receptor
T2 sequence (Q91ZY2 whole entry): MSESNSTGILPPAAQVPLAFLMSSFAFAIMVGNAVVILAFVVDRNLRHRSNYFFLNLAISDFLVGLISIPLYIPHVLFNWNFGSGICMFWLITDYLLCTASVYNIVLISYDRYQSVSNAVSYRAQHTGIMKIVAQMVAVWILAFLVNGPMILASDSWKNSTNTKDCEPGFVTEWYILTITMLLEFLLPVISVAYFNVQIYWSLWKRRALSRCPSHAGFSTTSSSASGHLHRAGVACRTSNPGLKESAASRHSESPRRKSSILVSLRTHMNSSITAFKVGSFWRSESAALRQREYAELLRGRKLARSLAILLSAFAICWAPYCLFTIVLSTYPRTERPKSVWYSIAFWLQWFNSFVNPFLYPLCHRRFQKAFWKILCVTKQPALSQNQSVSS

Histamine H4 receptor [6] = molecular target: Histamine H4 receptor (Rattus norvegicus, UniProt Q91ZY1); assay: Binding affinity to rat histamine H4 receptor
Sequence of Histamine H4 receptor (Rattus norvegicus, UniProt Q91ZY1) (Q91ZY1 whole entry): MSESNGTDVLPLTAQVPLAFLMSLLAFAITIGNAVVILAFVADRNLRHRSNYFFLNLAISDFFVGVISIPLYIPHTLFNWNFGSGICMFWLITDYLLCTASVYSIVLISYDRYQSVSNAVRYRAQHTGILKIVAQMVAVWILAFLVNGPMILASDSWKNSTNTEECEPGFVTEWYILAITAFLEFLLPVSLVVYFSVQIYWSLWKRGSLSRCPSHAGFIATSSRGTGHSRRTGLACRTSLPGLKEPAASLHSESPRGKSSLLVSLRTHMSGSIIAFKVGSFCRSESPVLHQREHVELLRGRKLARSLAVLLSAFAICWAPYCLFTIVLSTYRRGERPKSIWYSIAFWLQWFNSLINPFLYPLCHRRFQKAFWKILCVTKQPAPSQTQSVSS

Histamine H2 receptor = Histamine H2 receptor (Homo sapiens, UniProt P25021); assay: Displacement of [3H]histamine from human histamine H2 receptor expressed in HEK cells
Sequence of Histamine H2 receptor (P25021 whole entry): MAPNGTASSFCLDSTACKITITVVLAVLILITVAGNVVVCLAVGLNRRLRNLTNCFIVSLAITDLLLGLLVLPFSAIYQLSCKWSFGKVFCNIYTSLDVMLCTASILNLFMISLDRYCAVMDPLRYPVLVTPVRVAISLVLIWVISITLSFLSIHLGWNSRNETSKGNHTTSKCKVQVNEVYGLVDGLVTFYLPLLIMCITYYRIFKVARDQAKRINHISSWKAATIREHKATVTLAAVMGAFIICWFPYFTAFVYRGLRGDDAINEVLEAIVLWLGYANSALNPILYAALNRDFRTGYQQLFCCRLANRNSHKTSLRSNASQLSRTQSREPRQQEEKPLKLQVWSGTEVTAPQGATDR

Histamine H1 receptor = Histamine H1 receptor (Homo sapiens, UniProt P35367); assay: Displacement of [3H]histamine from human histamine H1 receptor expressed in HEK cells
Sequence of Histamine H1 receptor (P35367 whole entry): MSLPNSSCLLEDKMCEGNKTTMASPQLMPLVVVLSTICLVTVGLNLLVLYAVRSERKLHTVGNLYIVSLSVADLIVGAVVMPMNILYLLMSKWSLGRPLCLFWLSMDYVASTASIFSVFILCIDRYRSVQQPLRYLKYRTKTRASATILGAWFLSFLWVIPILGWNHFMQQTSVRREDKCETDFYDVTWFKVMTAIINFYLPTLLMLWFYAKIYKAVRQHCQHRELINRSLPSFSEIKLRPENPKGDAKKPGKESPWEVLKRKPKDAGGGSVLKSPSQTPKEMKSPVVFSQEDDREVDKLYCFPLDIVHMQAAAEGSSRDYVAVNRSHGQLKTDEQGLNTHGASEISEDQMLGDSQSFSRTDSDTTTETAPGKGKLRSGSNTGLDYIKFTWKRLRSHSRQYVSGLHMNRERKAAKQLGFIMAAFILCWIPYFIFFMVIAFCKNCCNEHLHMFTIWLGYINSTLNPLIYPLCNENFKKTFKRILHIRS

Sequence of Histamine H3 receptor (Q9Y5N1 whole entry): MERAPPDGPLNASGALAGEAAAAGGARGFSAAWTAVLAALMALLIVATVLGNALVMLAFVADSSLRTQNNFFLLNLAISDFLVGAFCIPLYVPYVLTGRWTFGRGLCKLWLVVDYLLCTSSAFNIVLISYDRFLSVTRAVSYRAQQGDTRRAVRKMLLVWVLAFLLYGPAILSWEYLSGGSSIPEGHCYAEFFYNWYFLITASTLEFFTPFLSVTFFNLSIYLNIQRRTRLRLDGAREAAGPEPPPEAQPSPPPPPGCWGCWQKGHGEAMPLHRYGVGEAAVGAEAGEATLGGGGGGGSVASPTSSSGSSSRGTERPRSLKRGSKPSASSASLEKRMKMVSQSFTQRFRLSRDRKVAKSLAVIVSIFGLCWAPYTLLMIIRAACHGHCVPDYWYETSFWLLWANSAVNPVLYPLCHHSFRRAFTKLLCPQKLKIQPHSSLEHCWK

| Ki (Histamine H3 receptor) [µM] | Ki (Histamine H4 receptor [1]) [µM] | Ratio Ki (Homo sapiens) | Kd (Histamine H4 receptor [3]) [µM] | IC50 (Histamine H4 receptor [4]) [µM] | pKb (Histamine H4 receptor [4]) | Ki (Histamine H4 receptor [5]) [µM] | Ki (Histamine H4 receptor [6]) [µM] | Ki (Histamine H2 receptor) [µM] | Ki (Histamine H1 receptor) [µM] | SMILES | Ki [2] [µM] |
| --- | --- | --- | --- | --- | --- | --- | --- | --- | --- | --- | --- |
| 0.832 | 0.0251 |  |  |  |  |  |  |  |  | CNC1CN(c2nc(N)nc3cc(C(C)C)cnc23)C1 |  |
| 0.155 | 0.0115 | 13 |  |  |  |  |  |  |  | Nc1nc(N2CCNCC2)c2ccc(C3CC3)cc2n1 | 4.68 |
| 1 | 0.0102 | 98 |  |  |  |  |  |  |  | CN[C@@H]1CCN(c2nc(N)nc3cc(C4CC4)cnc23)C1 | > 100 |
| 0.178 | 0.0219 | 8 |  |  |  |  |  |  |  | CN[C@@H]1CCN(c2nc(N)nc3cc(C4CC4)ccc23)C1 |  |
| 0.603 | 0.017 | 56 |  |  |  |  |  |  |  | CCc1ccc2c(N3CC[C@@H](NC)C3)nc(N)nc2c1 | 2.75 |
| 0.331 | 0.0123 | 27 |  |  |  |  |  |  |  | Nc1nc(N2CCNCC2)c2ccc(C3CCCC3)cc2n1 | 3.39 |
| 9.55 | 0.0537 | 186 |  |  |  |  |  |  |  | CNC1CN(c2nc(N)nc3cc(C#N)cnc23)C1 | > 100 |
| 0.617 | 0.0112 | 89 |  |  |  |  |  |  |  | CCc1ccc2c(N3CC(NC)C3)nc(N)nc2c1 | 2.45 |
| 0.151 | 0.00646 | 23 | 0.0102 | 0.0977 | 8.2 | 0.0195 | 0.0275 | 2.82 | 16.6 | CNC1CN(c2nc(N)nc3cc(C4CCCC4)cnc23)C1 | > 100 |
|  | 0.0151 |  | 0.0407 |  |  |  |  |  |  | Nc1nc(N2CCNCC2)c2ccc(-c3ccco3)cc2n1 |  |
| 0.631 | 0.00525 | 120 | 0.0135 | 0.0708 | 8.33 | 0.0151 | 0.0295 |  | 20.9 | CNC1CN(c2nc(N)nc3cc(C4CC4)cnc23)C1 | > 100 |
| 0.186 | 0.0102 | 22 | 0.0251 | 0.0537 | 8.46 | 0.055 | 0.055 |  |  | CN[C@@H]1CCN(c2cc(NCC3CC3)nc(N)n2)C1 [ADRIFORANT] | 3.47 |
| 1.51 | 0.00912 | 166 | 0.0214 | 0.126 | 8.08 | 0.0851 | 0.138 | 3.16 | 11.2 | CCc1cnc2c(N3CC[C@@H](NC)C3)nc(N)nc2c1 | 43.7 |
| 0.158 | 0.00339 | 47 |  |  |  |  |  |  |  | CNC1CN(c2nc(N)nc3cc(C4CCCC4)ccc23)C1 | 0.832 |
| 0.49 | 0.0151 | 32 |  |  |  |  |  |  |  | CNC1CN(c2nc(N)nc3cc(C(C)(C)C)ccc23)C1 |  |
| 0.214 | 0.00933 |  |  |  |  |  |  |  |  | CCc1cnc2c(N3CCN(C)CC3)nc(N)nc2c1 |  |
| 0.145 | 0.0123 | 12 |  |  |  |  |  |  |  | CN[C@@H]1CCN(c2nc(N)nc3cc(C(C)C)cnc23)C1 |  |
| 0.851 | 0.0355 | 24 |  |  |  |  |  |  |  | CC(C)(C)c1ccc2c(N3CCNCC3)nc(N)nc2c1 |  |
| 0.692 | 0.00708 | 98 |  |  |  |  |  |  |  | CNC1CN(c2nc(N)nc3cc(C4CC4)ccc23)C1 | 3.63 |
| 0.776 | 0.0107 | 72 | 0.00851 | 0.112 | 8.14 | 0.0501 | 0.0708 | 14.1 | 33.9 | CCc1cnc2c(N3CC(NC)C3)nc(N)nc2c1 | 34.7 |

| SMILES | Ki (Histamine H3 receptor) [µM] | Ki (Histamine H4 receptor [1]) [µM] | Ratio Ki (Homo sapiens) | Kd (Histamine H4 receptor [3]) [µM] | IC50 (Histamine H4 receptor [4]) [µM] | pKb (Histamine H4 receptor [4]) | Ki (Histamine H4 receptor [5]) [µM] | Ki (Histamine H4 receptor [6]) [µM] | Ki (Histamine H2 receptor) [µM] | Ki (Histamine H1 receptor) [µM] | Ki [2] [µM] |
| --- | --- | --- | --- | --- | --- | --- | --- | --- | --- | --- | --- |
| CCc1ccc2c(N3CCNCC3)nc(N)nc2c1 | 0.219 | 0.0148 | 15 |  |  |  |  |  |  |  | 1.51 |
| CN1CCN(c2nc(N)nc3ccccc23)CC1 |  | 0.0447 |  |  |  |  |  |  |  |  |  |
| CN1CCN(c2nc(N)nc3cccnc23)CC1 |  | 0.0309 |  |  |  |  |  |  |  |  |  |
